ERAP1 HTS inh: blocks human ERAP1 aminopeptidase activity; recombinant ERAP1, Leu-AMC fluorescence, 60 min; Q9NZ08; inhibition, % at 10.7 µM; 340,000 compounds, 0.15% hits;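 active = mean replicate inhibition of at least 30%, or all replicates individually reaching that 30% level; inactive = mean below 30% and not every replicate reaching it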;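 also: 0% = neutral control wells and 100% = L-leucinethiol positive control wells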
Target sequence (Q9NZ08 whole entry, looked up): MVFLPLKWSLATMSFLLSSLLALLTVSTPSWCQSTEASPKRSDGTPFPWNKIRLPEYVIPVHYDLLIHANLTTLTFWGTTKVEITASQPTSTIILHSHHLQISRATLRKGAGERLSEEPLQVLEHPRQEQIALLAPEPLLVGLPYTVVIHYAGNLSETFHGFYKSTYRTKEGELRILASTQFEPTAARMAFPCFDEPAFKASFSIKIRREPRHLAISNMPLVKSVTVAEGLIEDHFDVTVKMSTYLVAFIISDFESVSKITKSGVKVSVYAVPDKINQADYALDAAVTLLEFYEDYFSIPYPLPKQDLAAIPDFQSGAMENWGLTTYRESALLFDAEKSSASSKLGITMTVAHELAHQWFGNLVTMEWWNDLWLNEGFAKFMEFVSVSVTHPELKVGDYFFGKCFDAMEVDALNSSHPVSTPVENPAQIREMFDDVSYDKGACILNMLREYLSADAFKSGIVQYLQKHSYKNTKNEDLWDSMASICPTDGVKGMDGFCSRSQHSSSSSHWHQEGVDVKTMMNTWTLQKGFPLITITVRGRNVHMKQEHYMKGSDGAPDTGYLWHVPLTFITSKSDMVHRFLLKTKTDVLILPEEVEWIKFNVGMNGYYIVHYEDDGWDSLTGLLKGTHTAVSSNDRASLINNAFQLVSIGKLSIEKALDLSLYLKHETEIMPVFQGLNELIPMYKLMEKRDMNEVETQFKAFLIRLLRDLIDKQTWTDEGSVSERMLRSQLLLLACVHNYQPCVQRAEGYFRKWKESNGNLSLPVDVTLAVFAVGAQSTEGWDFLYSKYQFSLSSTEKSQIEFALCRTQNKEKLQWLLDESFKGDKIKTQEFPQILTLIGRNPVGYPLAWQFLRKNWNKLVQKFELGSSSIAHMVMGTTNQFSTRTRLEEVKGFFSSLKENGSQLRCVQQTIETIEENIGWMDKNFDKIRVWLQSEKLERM
HIV Env fusion: blocks HIV Env-driven cell-cell fusion. HeLa-JRFL Env/CEM21 cell fusion, luciferase. inhibition, % at 12.3 µM. 360,000 compounds, 1.1% hits. AID 651610;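 active = mean replicate inhibition score of at least 50 and every replicate individually at or above 50; inconclusive = only one of the two criteria met; inactive = mean below 50 and not all replicates reaching 50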;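 also: 0% = plate neutral controls and 100% = maraviroc near 300 nM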
esBAF inh: SWI/SNF esBAF complex inhibition. mouse ES cells, Bmi1-luciferase knock-in reporter, 24 h; 100% = twice the neutral-well signal. reporter increase, % at 12.5 µM. 350,000 compounds, 2% hits. AID 602393; in the data active = activation above about 40%; inconclusive = no clear call, values can overlap the other calls;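 also: 0% = median of the plate's neutral control wells and 100% = double that signal; a rise in the Bmi1 reporter signal indicates esBAF inhibition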
MITF act: MITF TRPM1 promoter activation in melanoma cells. SK-MEL-5 TRPM1-promoter luciferase, 24 h; % of positive control, neutral wells = 0. activation, % at 12.5 µM. 300,000 compounds, 0.75% hits. AID 588334;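 active = mean activation of at least 80% with every replicate also reaching 80%; inconclusive = mean reaches 80% but some replicate falls short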;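 also: 0% = neutral control wells and 100% = parthenolide positive control wells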
Cneo AK release: Cryptococcus neoformans lysis via adenylate kinase release | C. neoformans lysis, adenylate kinase release luminescence, 4 h; normalised: neutral wells 0, clomiphene wells 100 | lysis activity, % at 15 µM | 360,000 compounds, 0.2% hits;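 active = mean lysis activity across replicates of at least 80%, whatever share of replicates individually reach that level; inactive = mean lysis activity below 80%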
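Material: C. neoformans cells; Schedule: 4 h static compound exposure, 37 °C, read 1 h post-reagent; Measured by: adenylate kinase release luminescence; Read-out: signal increase indicating cell lysis; Controls: Clomiphene as positive lysis control.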
Wnt act: activators of Wnt/beta-catenin signaling; activation, % at 9.35 µM; 300,000 compounds, 1.2% hits; Wnt/beta-catenin reporter cell assay, activator, plate reader; in the data active = activation above about 30%, passing the limit was not always enough; inconclusive = no clear call, values can overlap the other calls;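 also: 0% = neutral control wells and 100% = positive control wells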
* = called active by the depositor; ? = inconclusive; . = no result shown; ! = not active in a repeat; [ ] = dose if it differs, or a comment. Compounds with a hit are over-represented: about 3.5% of the library has one in this group of screens.

SMILES	ERAP1 HTS inh	HIV Env fusion	esBAF inh	MITF act	Cneo AK release	Wnt act
O=C(O)Cn1nnc2ccccc21	4	-11	.	8	-3	2
CN1CCN(C(=O)C[C@H]2C[C@@H]3c4cc(NC(=O)Cc5ccncc5)ccc4O[C@@H]3[C@@H](CO)O2)CC1	-2	8[16.7 µM]	0	.	-5	.
CCOc1ccc(N2CC(NS(=O)(=O)c3cccs3)CC2=O)cc1 (stereo unspecified)	-3	56*	7	-2	0	2
Cc1nn(C)c2ncc(C(=O)c3ccccc3O)cc12	1	7	-5	-3	-1	-2
COCC(=O)N1C[C@@H](C)[C@@H](OC)CN(C)C(=O)c2cc(NC(=O)Nc3cccc(F)c3)ccc2OC[C@H]1C	-4	-2[16.7 µM]	-4	.	2	.
CO[C@@H]1CN(C)C(=O)c2ccc(NC(C)=O)cc2OC[C@@H](C)N(Cc2cncnc2)C[C@@H]1C	.	57*[16.7 µM]	-2	.	.	.
COc1ccc(C(=O)N2CCN(c3ccccn3)CC2)cc1	.	13	-3	.	-1	.
COc1cccc(-c2nc(-c3ccc(C(=O)O)cc3)no2)c1	0	-175	8	6	-5	22
O=C(C[C@@H]1C=C[C@@H](NC(=O)C2CCC2)[C@H](CO)O1)NC1CCC1	0	-22[16.7 µM]	-5	.	96*	.
Cc1cccc(NC(=O)N2CCCCCC2)c1	3	-15	43*	33	0	6
O=S(=O)(NCC1COc2ccccc2O1)c1ccc2ccccc2c1 (stereo unspecified)	.	1	.	-4	5	-2
CNC1=C(N(C(C)=O)c2ccc(Br)cc2)C(=O)c2ccccc2C1=O	.	.	.	-106	.	-22
CC(C)NC(=O)N(C)C[C@H]1Oc2ccc(NC(=O)Nc3cccc4ccccc34)cc2CC(=O)N([C@@H](C)CO)C[C@H]1C	-2	28[16.7 µM]	2	.	-4	.
C[C@H](CO)N1C[C@H](C)[C@@H](CN(C)C(=O)Nc2ccccc2)Oc2ccc(NC(=O)c3ccncc3)cc2C1=O	65*!	.	-3	8	-2	0
COc1ccc(CN(C)C[C@@H]2Oc3ccc(NS(C)(=O)=O)cc3CC(=O)N([C@@H](C)CO)C[C@@H]2C)cc1	.	-9[16.7 µM]	-1	.	.	.
CN(C)C(=O)c1cccc(-c2ccc3c(c2)[C@@H]2[C@@H](CCN2Cc2ccccc2F)[C@@H](CO)N3)c1	.	.	-2	.	2	.
CCOC(=O)C1=C(CSc2nc(-c3ccccc3)ccc2C#N)OC(N)=C(C#N)C1c1ccc(OC)cc1 (stereo unspecified)	.	.	54*	72	-6	.
Cc1cc(C)c2nc(N3CCCC(C(=O)NCCN4CCOCC4)C3)sc2c1 (stereo unspecified)	-4	.	68*	15	0	13
Cc1ccc(CNC(=O)CSc2nc3ccsc3c(=O)n2Cc2ccccn2)cc1	4	?	6	14	0	34*
O=[N+]([O-])c1cccc(N/N=C/c2cc([N+](=O)[O-])ccc2O)c1	4	-40	.	23	.	4
O=C(NNC(=O)c1ccccc1OCc1ccccc1)c1ccccc1F	1	-19	60*	55	-7	11
O=S(=O)(NCC[C@@H]1CC[C@H](NS(=O)(=O)c2ccccc2Cl)[C@H](CO)O1)c1ccc(F)cc1	1	7[16.7 µM]	4	.	50	.
CCOc1ccc(N)c(SSc2cc(OCC)ccc2N)c1	38*	-8	11	9	-2	1
COc1ccccc1CNC(=O)C[C@@H]1C=C[C@@H](NC(C)=O)[C@H](CO)O1	3	-9[16.7 µM]	-3	.	0	.
O=C(Nc1ccccc1)Nc1ccccn1	.	-140	45*	74	-6	.
SMILES	ERAP1 HTS inh	HIV Env fusion	esBAF inh	MITF act	Cneo AK release	Wnt act
COCC(=O)N1CC2(C1)CN(Cc1cc(F)ccc1F)[C@H](CO)c1[nH]c3cc(OC)ccc3c12	3	.	.	.	.	.
Cc1c(C(=O)O)oc2c(F)cccc12	5	-2	.	-4	5	-1
CO[C@H]1CN(C)C(=O)c2ccc(NS(=O)(=O)c3ccc(F)cc3)cc2OC[C@H](C)NC[C@H]1C	1	-8[16.7 µM]	0	.	-1	.
O=C1NCC2=C1C(c1ccc(Br)cc1)Nc1ccccc1N2 (stereo unspecified)	.	-3	58*	.	-6	.
CC1(C)CC(=O)C2=C(C1)Nc1ccccc1NC2c1ccc2c(c1)OCO2 (stereo unspecified)	.	-106	18	.	1	44*
COC(=O)c1c(C)[nH]c(C(=O)C(C)OC(=O)C2CC(=O)N(c3ccc(C)cc3)C2)c1C (stereo unspecified)	-2	23	4	-13	4	-1
COc1ccc(C2=[N+]([O-])C(C)(C)C(c3ccccc3)=N2)cc1	-2	-2	-2	-2	.	-1
Cc1cccc(NC(=O)CSc2nccn2Cc2ccco2)c1	1	-4	44*	66	4	20
O=C(NC(=S)Nc1cccc([N+](=O)[O-])c1)c1ccccc1	0	2	.	.	0	32*
Nc1c(-c2ccc(Cl)cc2)cnn1-c1cccc([N+](=O)[O-])c1	.	-162	64*	.	-1	.
CCN(C[C@H]1N[C@@](CC)(C(=O)OC)[C@H]2C(=O)N(Cc3ccccc3)C(=O)[C@@H]12)S(=O)(=O)c1ccc(OC(F)(F)F)cc1	0	87*	-3	2	3	-4
COc1ccc(C(=O)Nc2ccc(Cl)cc2C(=O)NCc2ccco2)cc1OC	.	-30	-2	16	-1	-5
C[C@@H]1CN([C@@H](C)CO)C(=O)Cc2cc(NS(=O)(=O)c3cccs3)ccc2O[C@H]1CN(C)Cc1ccc(-c2ccccc2)cc1	-2	-1[16.7 µM]	-7	.	0	.
COc1ccc(/C=C/C2=NC(=C\N(C)C)/C(=O)O2)cc1	.	.	51*	47	-4	-1
CN1CCN(C(=O)C[C@H]2C[C@@H]3c4cc(NS(C)(=O)=O)ccc4O[C@@H]3[C@H](CO)O2)CC1	0	64*[16.7 µM]	0	.	1	.
CC(C)OC(=O)c1ccc(NC(=O)c2ccccc2)cc1	.	-88	.	60	.	.
Cc1cc(Cl)ccc1OCCCC(=O)N1CCOCC1	.	-14	59*	.	5	?
C[C@H](CO)N1C[C@H](C)[C@@H](CN(C)Cc2ccc(C(F)(F)F)cc2)Oc2c(NC(=O)C3CCOCC3)cccc2C1=O	-7	.	-3	.	2	.
Cc1ccc(NC(=S)NNc2ncc(C(F)(F)F)cc2Cl)c(C)c1	.	.	-10	6	3	.
C(=C\c1nc(-c2cccnc2)no1)/c1ccccc1	-1	-77	20	75	0	48*
C[C@H](CO)N1C[C@H](C)[C@H](CN(C)S(=O)(=O)c2cn(C)cn2)Oc2ccc(NC(=O)C3CCCCC3)cc2C1=O	-1	19[16.7 µM]	3	.	-6	.
Cc1noc(C)c1NC(=O)N(C)C[C@@H]1Oc2ccc(NC(=O)C3CC3)cc2CC(=O)N([C@H](C)CO)C[C@@H]1C	1	-8[16.7 µM]	-4	.	107*	.

Screening results deposited in PubChem BioAssay by Broad Institute.
